# Columns and labels:
# [1] = molecular target: Vascular endothelial growth factor receptor 2 (Homo sapiens, UniProt P35968); assay: Inhibition of human recombinant VEGFR-2 after 1 hr using [gamma-32P]ATP
# Outline: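 Recombinant human VEGFR-2 (10 ng) was incubated for 1 h at 28 °C with varying compound concentrations. Kinase buffer: Tris 50 mM pH 7.5, BSA, MnCl2 1.5 mM, MgCl2 10 mM, DTT 2.5 mM, Na3VO4, β-glycerophosphate 5 mM. Substrate was poly(Glu4/Tyr), with ATP plus [γ-32P]ATP; final DMSO was 0.1%. The reaction was stopped with 100% TCA, wells were washed with 10% TCA, and each well was counted for 1 min.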
# [2] = molecular target: Epidermal growth factor receptor (Homo sapiens, UniProt P00533); assay: Inhibition of human EGFR after 1 hr using [gamma-32P]ATP
# Chain of Epidermal growth factor receptor (P00533 whole entry): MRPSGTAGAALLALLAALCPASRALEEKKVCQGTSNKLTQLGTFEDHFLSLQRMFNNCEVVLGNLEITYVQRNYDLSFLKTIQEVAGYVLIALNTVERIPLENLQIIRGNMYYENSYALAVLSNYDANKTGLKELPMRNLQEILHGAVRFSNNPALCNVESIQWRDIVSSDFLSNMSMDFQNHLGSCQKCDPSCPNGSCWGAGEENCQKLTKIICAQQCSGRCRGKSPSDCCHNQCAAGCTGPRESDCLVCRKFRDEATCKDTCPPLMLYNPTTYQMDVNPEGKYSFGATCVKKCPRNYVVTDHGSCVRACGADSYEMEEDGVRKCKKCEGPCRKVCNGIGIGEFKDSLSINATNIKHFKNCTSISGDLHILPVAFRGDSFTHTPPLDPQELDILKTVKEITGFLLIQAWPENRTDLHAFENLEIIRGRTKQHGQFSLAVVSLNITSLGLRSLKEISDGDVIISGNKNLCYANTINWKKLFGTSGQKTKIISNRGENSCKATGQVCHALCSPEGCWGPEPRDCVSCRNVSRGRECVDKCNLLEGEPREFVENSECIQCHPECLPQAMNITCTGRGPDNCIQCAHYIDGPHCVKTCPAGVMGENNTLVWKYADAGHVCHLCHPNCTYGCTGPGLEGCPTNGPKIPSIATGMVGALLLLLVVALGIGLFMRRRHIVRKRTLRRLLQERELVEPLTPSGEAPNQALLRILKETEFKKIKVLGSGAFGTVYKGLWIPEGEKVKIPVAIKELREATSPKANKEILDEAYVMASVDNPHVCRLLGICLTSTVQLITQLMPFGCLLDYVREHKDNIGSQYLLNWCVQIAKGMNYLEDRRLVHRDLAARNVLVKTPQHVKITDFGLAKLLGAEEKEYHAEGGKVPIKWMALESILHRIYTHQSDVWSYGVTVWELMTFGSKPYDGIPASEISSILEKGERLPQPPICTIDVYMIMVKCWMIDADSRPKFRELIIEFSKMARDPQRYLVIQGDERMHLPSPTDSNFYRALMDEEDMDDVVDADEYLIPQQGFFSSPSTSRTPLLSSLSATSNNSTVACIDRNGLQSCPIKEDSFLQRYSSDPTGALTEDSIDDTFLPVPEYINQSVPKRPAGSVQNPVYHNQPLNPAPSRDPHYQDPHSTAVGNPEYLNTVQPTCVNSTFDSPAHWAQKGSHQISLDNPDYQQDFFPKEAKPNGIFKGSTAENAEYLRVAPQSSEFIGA
# [3] = molecular target: Mast/stem cell growth factor receptor Kit (Homo sapiens, UniProt P10721); assay: Inhibition of c-Kit (unknown origin) by radiometric protein kinase assay
# [4] = molecular target: Vascular endothelial growth factor receptor 1 (Homo sapiens, UniProt P17948); assay: Inhibition of VEGFR1 (unknown origin) by radiometric protein kinase assay
# [5] = molecular target: Platelet-derived growth factor receptor beta (Homo sapiens, UniProt P09619); assay: Inhibition of PDGFR-beta (unknown origin) by radiometric protein kinase assay
# Chain of Platelet-derived growth factor receptor beta (P09619 whole entry): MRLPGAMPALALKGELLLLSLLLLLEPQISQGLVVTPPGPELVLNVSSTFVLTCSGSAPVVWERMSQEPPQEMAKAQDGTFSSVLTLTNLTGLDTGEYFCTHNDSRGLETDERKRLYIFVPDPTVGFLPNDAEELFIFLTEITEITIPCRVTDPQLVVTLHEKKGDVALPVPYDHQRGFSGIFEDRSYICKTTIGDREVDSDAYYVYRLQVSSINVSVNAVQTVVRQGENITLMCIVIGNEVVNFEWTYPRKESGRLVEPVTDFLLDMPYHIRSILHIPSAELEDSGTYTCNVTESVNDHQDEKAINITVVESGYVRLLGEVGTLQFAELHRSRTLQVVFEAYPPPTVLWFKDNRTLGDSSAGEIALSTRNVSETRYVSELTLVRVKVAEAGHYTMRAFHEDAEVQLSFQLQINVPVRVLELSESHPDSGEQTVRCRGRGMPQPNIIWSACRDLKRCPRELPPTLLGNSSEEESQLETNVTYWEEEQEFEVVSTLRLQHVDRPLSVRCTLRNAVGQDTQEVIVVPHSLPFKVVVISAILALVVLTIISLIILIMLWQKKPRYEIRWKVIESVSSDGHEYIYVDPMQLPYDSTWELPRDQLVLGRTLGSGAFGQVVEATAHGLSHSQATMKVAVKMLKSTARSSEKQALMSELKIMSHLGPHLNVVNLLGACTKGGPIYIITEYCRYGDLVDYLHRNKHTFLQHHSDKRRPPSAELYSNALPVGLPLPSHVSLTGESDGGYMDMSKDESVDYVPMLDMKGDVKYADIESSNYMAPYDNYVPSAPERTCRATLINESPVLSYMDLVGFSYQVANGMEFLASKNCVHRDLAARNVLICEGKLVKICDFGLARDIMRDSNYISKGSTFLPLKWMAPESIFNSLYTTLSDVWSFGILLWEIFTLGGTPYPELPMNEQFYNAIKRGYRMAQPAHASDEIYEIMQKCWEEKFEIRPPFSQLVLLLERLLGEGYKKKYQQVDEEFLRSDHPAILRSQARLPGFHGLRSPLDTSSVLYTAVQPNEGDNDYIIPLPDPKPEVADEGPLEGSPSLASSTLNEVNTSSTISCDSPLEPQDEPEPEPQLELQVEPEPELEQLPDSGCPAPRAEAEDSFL
# [6] = molecular target: Hepatocyte growth factor receptor (Homo sapiens, UniProt P08581); assay: Inhibition of c-MET (unknown origin) by radiometric protein kinase assay
# Chain of Hepatocyte growth factor receptor (P08581 whole entry): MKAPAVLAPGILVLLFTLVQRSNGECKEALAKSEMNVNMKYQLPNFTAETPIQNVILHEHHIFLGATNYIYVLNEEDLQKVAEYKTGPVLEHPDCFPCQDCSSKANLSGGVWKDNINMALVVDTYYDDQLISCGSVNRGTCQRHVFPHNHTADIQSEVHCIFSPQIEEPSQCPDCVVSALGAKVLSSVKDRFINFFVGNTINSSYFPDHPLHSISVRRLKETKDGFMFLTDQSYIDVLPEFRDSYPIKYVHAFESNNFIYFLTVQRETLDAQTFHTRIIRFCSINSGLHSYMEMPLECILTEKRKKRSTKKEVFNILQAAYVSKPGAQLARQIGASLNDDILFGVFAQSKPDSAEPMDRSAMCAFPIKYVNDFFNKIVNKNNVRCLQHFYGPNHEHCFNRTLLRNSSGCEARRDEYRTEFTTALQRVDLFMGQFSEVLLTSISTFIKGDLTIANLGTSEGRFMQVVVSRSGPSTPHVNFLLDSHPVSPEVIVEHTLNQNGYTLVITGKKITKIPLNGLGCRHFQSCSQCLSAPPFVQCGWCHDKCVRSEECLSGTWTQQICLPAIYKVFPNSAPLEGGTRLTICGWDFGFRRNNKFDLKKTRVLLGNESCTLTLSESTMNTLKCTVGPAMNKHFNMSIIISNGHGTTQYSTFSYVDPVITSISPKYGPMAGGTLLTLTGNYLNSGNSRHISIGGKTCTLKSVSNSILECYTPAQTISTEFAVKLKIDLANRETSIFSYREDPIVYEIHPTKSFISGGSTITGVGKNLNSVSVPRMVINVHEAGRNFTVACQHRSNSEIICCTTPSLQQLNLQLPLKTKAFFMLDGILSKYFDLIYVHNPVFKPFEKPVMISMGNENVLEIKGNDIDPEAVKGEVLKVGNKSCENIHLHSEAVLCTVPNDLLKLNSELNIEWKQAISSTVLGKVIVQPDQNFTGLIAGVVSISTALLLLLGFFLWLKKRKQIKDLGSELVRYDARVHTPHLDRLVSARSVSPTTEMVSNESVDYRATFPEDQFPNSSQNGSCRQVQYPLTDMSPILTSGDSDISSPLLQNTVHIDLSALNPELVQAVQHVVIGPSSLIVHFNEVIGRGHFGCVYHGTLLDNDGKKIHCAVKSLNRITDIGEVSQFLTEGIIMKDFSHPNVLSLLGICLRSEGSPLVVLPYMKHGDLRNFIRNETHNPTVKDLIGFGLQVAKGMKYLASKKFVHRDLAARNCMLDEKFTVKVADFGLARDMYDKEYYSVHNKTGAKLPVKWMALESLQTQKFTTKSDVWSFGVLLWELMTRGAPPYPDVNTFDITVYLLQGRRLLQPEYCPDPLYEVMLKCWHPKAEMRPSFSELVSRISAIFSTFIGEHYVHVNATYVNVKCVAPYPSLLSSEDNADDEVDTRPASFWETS
# [7] = molecular target: Vascular endothelial growth factor receptor 3 (Homo sapiens, UniProt P35916); assay: Inhibition of VEGFR3 (unknown origin) by radiometric protein kinase assay
# [8] = molecular target: RAF proto-oncogene serine/threonine-protein kinase (Homo sapiens, UniProt P04049); assay: Inhibition of Raf (unknown origin) by radiometric protein kinase assay
# Chain of RAF proto-oncogene serine/threonine-protein kinase (P04049 whole entry): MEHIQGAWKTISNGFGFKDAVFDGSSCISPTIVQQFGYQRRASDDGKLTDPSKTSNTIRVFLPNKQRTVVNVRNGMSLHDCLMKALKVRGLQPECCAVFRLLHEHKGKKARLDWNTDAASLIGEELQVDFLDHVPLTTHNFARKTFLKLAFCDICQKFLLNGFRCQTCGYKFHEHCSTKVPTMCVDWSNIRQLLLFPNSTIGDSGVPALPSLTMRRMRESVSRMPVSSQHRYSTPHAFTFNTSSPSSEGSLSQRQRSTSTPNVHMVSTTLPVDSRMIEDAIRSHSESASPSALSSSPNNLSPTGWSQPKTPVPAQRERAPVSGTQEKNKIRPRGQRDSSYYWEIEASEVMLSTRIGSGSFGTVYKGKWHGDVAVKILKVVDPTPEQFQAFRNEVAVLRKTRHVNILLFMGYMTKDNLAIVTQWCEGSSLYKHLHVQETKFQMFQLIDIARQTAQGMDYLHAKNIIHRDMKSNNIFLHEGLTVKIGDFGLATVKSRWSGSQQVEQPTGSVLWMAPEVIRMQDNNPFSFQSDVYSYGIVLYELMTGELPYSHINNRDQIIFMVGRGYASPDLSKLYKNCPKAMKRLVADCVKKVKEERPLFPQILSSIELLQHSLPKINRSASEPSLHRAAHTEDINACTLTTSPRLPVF
# [9] = molecular target: Proto-oncogene tyrosine-protein kinase Src (Homo sapiens, UniProt P12931); assay: Inhibition of Src (unknown origin) by radiometric protein kinase assay
# Chain of Proto-oncogene tyrosine-protein kinase Src (P12931 2-536 limits assumed): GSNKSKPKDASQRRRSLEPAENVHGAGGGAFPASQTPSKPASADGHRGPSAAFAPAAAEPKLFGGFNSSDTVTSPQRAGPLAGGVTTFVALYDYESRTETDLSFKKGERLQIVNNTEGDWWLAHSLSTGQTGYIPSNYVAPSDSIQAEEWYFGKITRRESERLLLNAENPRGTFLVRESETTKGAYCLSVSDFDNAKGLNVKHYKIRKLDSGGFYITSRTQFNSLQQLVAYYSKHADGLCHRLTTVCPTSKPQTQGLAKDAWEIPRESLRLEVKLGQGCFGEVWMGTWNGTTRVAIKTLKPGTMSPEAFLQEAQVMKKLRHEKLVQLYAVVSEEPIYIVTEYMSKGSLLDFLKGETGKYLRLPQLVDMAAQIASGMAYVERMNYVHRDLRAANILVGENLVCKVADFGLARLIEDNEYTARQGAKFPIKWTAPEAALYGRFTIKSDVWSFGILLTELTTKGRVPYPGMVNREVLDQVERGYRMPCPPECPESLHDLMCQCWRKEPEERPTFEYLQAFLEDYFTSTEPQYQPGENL
SMILES,IC50 [1] [nM],IC50 [2] [nM],IC50 [3] [nM],IC50 [4] [nM],IC50 [5] [nM],IC50 [6] [nM],IC50 [7] [nM],IC50 [8] [nM],IC50 [9] [nM]
CCOC(=O)Nc1ccc(Oc2ncnc3ccccc23)cc1C,710,> 10000,,,,,,,
Fc1ccc(Nc2ncnc3ccccc23)cc1Cl,,30,,,,,,,
Fc1ccc(Oc2ncnc3ccccc23)cc1Cl,,590,,,,,,,
Fc1ccc(Nc2ncnc3sccc23)cc1Cl,,2980,,,,,,,
COc1cc2ncnc(Nc3ccc(NC(=O)Nc4cccc(Br)c4)cc3)c2cc1OC,12,7710,3,,,,,,
Fc1ccc(Nc2ncnc3sc4c(c23)CCCC4)cc1Cl,> 10000,1330,,,,,,,
O=C(Nc1ccc(Nc2ncnc3ccccc23)cc1)Nc1cccc(Br)c1,91,> 10000,1,5750,850,> 10000,47,> 10000,> 10000
CCOC(=O)Nc1ccc(Nc2ncnc3sc4c(c23)CCCC4)cc1C,> 10000,> 10000,,,,,,,
Fc1ccc(Oc2ncnc3sc4c(c23)CCCC4)cc1Cl,3500,> 10000,,,,,,,
CCOC(=O)Nc1ccc(Oc2ncnc3cc(OC)c(OC)cc23)cc1C,,> 10000,,,,,,,
CCOC(=O)Nc1ccc(Nc2ncnc3ccccc23)cc1C,,> 10000,,,,,,,
O=C(Nc1ccc(Nc2ncnc3sc4c(c23)CCCC4)cc1)Nc1cccc(Br)c1,310,3950,6,7150,2820,> 10000,420,> 10000,7640
O=C(Nc1ccc(Oc2ncnc3sc4c(c23)CCCC4)cc1)Nc1cccc(Br)c1,11,> 10000,17,1700,2300,> 10000,1020,5840,8460

# Continued, values first:
IC50 [1] [nM],IC50 [2] [nM],IC50 [3] [nM],IC50 [4] [nM],IC50 [5] [nM],IC50 [6] [nM],IC50 [7] [nM],IC50 [8] [nM],IC50 [9] [nM],SMILES
,> 10000,,,,,,,,CCOC(=O)Nc1ccc(Oc2ncnc3sccc23)cc1C
15,1260,,,,,,,,O=C(Nc1cccc(Br)c1)Nc1ccc(Oc2ncnc3sc4c(c23)CCCC4)cc1Cl
34,3290,,,,,,,,Cc1cc(Oc2ncnc3sc4c(c23)CCCC4)ccc1NC(=O)Nc1cccc(Br)c1
,> 10000,,,,,,,,Cc1cc(Oc2ncnc3sccc23)ccc1NC(=O)Nc1cccc(Br)c1
,> 10000,,,,,,,,COc1cc2ncnc(Oc3ccc(NC(=O)Nc4cccc(Br)c4)c(Cl)c3)c2cc1OC
,> 10000,1,> 10000,2120,> 10000,1980,4020,> 10000,O=C(Nc1ccc(Nc2ncnc3sccc23)cc1)Nc1cccc(Br)c1
,> 10000,,,,,,,,O=C(Nc1cccc(Br)c1)Nc1ccc(Oc2ncnc3sccc23)cc1Cl
,,16,46,5,2310,9,930,5470,COc1cc2ncnc(Oc3ccc(NC(=O)Nc4cccc(Br)c4)cc3)c2cc1OC
18,> 10000,11,1080,570,> 10000,6,> 10000,> 10000,O=C(Nc1ccc(Oc2ncnc3sccc23)cc1)Nc1cccc(Br)c1
8,> 10000,14,650,320,> 10000,7,6220,> 10000,O=C(Nc1ccc(Oc2ncnc3ccccc23)cc1)Nc1cccc(Br)c1
